Legend:
[1] = biological target: T1, Thrombopoietin receptor (Homo sapiens) (UniProt P40238); experiment: Thrombopoietin luciferase activity in BAF-3 cells; format: cell-based; conditions: BaF3
T1 sequence (whole entry): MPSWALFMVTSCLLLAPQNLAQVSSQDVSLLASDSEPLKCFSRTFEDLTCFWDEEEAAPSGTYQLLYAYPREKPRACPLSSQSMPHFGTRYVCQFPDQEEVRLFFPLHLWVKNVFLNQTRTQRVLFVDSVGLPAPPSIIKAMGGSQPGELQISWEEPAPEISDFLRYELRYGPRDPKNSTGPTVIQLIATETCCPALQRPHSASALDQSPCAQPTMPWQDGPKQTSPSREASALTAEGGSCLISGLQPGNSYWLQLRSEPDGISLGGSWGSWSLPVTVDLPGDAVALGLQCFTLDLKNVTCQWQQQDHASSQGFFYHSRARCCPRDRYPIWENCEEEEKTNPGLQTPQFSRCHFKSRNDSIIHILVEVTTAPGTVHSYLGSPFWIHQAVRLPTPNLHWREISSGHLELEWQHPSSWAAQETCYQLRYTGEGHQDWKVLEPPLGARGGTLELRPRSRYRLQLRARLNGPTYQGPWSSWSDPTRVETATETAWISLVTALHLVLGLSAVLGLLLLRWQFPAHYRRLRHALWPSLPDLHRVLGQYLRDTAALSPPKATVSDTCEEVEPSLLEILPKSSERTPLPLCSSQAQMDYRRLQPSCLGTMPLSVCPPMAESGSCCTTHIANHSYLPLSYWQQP

[2] = biological target: T2, Thrombopoietin receptor (Homo sapiens, UniProt P40238); experiment: Effective concentration for thrombopoietin luciferase activity was determined in BAF-3 cells; format: cell-based, BaF3
T2 sequence (P40238 whole entry): T1 sequence (whole entry)

[3] = Compound tested for UT7/TPO cell proliferation activity (%TPO) using proliferation assay.; format: functional, Homo sapiens
How it was run: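 UT7/TPO cells kept in IMDM/10% FBS/glutamine plus rhTPO, starved overnight without TPO. Cells (0.2 × 10^6/mL) in starving medium incubated with compounds (0.32% DMSO final) or rhTPO, 37 °C, 5% CO2, 72 h. Pellet DNA content read by BrdU kit. Mean value over control as % of maximal-TPO response, duplicates, plotted vs concentration for EC50.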

[4] = Effective concentration (EC50) required to inhibit CD34 cell differentiation; format: functional; conditions: Homo sapiens
How it was run: (§1)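 Human bone marrow CD34+ cells from light density marrow cells (2 × 10^6 cells/mL) in IMDM with 20% v/v FCS and rhSCF 100 ng/mL, cultured with sample or TPO (maximal 100 ng/mL) for 10 days at 5% CO2 and 4% O2. Stained with FITC-anti-CD41 and FITC-anti-IgG1 isotype control, formaldehyde-fixed, flow cytometry; %CD41 = CD41 positive minus isotype positive.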

[5] = Compound tested for CD34+ cell differentiation activity (%TPO) using CD34+ differentiation assay; format: functional, Homo sapiens; how it was run: as §1

Efficacy [1]	EC50 [2]	EC50 [4]	Structure (SMILES)	Efficacy [3]	Efficacy [5]
32%	> 30000 nM		Cc1[nH]n(Cc2ccccc2)c(=O)c1/N=N/c1c(O)cc(S(=O)(=O)O)c2ccccc12		
30%	10000 nM		Cc1ccccc1-n1[nH]c(C)c(/N=N/c2c(O)cc(S(=O)(=O)O)c3ccccc23)c1=O		
< 5%			Cc1[nH]n(-c2ccc(S(=O)(=O)O)cc2)c(=O)c1/N=N/c1c(O)cc(S(=O)(=O)O)c2ccccc12		
39%	500 nM		Cc1[nH]n(-c2ccc(F)cc2)c(=O)c1/N=N/c1c(O)cc(S(=O)(=O)O)c2ccccc12		
53%	2000 nM		Cc1ccc(-n2[nH]c(C)c(/N=N/c3c(O)cc(S(=O)(=O)O)c4ccccc34)c2=O)cc1	90%	
67%	200 nM		Cc1[nH]n(-c2ccc(Cl)c(Cl)c2)c(=O)c1/N=N/c1c(O)cc(S(=O)(=O)O)c2ccccc12	70%	
21%	5000 nM		Cc1[nH]n(-c2ccccc2)c(=O)c1/N=N/c1c(O)cc(C(=O)O)c2ccccc12		
100%	40 nM	200 nM	Cc1ccc(-n2[nH]c(C)c(/N=N/c3c(O)cc(S(=O)(=O)O)c4ccccc34)c2=O)cc1C	90%	100%
71%	70 nM		Cc1[nH]n(-c2cccc(C(C)(C)C)c2)c(=O)c1/N=N/c1c(O)cc(S(=O)(=O)O)c2ccccc12		
6%	> 30000 nM		Cc1[nH]n(-c2ccccc2Cl)c(=O)c1/N=N/c1c(O)cc(S(=O)(=O)O)c2ccccc12		
< 5%			CC(C)(C)c1ccc(-n2[nH]c(C(=O)O)c(/N=N/c3c(O)cc(S(=O)(=O)O)c4ccccc34)c2=O)cc1		
47%	2000 nM		Cc1[nH]n(-c2ccc(Cl)cc2)c(=O)c1/N=N/c1c(O)cc(S(=O)(=O)O)c2ccccc12	75%	
< 5%			Cc1[nH]n(-c2ccc(O)cc2)c(=O)c1/N=N/c1c(O)cc(S(=O)(=O)O)c2ccccc12		
< 5%			Cc1[nH]n(-c2ccc(C(=O)O)cc2)c(=O)c1/N=N/c1c(O)cc(S(=O)(=O)O)c2ccccc12		
100%	70 nM		Cc1[nH]n(-c2ccc(C(C)C)cc2)c(=O)c1/N=N/c1c(O)cc(S(=O)(=O)O)c2ccccc12		
28%	300 nM		Cc1[nH]n(-c2cccc([N+](=O)[O-])c2)c(=O)c1/N=N/c1c(O)cc(S(=O)(=O)O)c2ccccc12		
56%	2000 nM		CCOC(=O)c1[nH]n(-c2ccc(C(C)(C)C)cc2)c(=O)c1/N=N/c1c(O)cc(S(=O)(=O)O)c2ccccc12		
34%	700 nM		Cc1cccc(-n2[nH]c(C)c(/N=N/c3c(O)cc(S(=O)(=O)O)c4ccccc34)c2=O)c1		
81%	300 nM		Cc1[nH]n(-c2ccc(I)cc2)c(=O)c1/N=N/c1c(O)cc(S(=O)(=O)O)c2ccccc12	100%	60%
24%	7000 nM		Cc1[nH]n(-c2ccccn2)c(=O)c1/N=N/c1c(O)cc(S(=O)(=O)O)c2ccccc12		
39%	100 nM		Cc1[nH]n(-c2ccc(C(F)(F)F)cc2)c(=O)c1/N=N/c1c(O)cc(S(=O)(=O)O)c2ccccc12	100%	
87%	5000 nM		CC(C)(C)c1ccc(-n2[nH]c(N)c(/N=N/c3c(O)cc(S(=O)(=O)O)c4ccccc34)c2=O)cc1		
26%	2000 nM		Cc1[nH]n(-c2ccccc2)c(=O)c1/N=N/c1c(O)cc(S(=O)(=O)O)c2ccccc12		
18%	3000 nM		Cc1[nH]n(-c2ccc(S(C)(=O)=O)cc2)c(=O)c1/N=N/c1c(O)cc(S(=O)(=O)O)c2ccccc12		
63%	400 nM		Cc1[nH]n(-c2ccc([N+](=O)[O-])cc2)c(=O)c1/N=N/c1c(O)cc(S(=O)(=O)O)c2ccccc12		
92%	900 nM		Cc1ccc(-n2[nH]c(-c3ccccc3)c(/N=N/c3c(O)cc(S(=O)(=O)O)c4ccccc34)c2=O)cc1C		
19%	8000 nM		Cc1[nH]n(-c2ccccc2[N+](=O)[O-])c(=O)c1/N=N/c1c(O)cc(S(=O)(=O)O)c2ccccc12		
25%	10000 nM		CCNS(=O)(=O)c1cccc(-n2[nH]c(C)c(/N=N/c3c(O)cc(S(=O)(=O)O)c4ccccc34)c2=O)c1		
34%	200 nM		Cc1[nH]n(-c2ccc(OCc3ccccc3)cc2)c(=O)c1/N=N/c1c(O)cc(S(=O)(=O)O)c2ccccc12		
62%	40 nM	100 nM	Cc1[nH]n(-c2cccc(C(F)(F)F)c2)c(=O)c1/N=N/c1c(O)cc(S(=O)(=O)O)c2ccccc12		95%

Continued, compound first:

Structure (SMILES)	Efficacy [1]	EC50 [2]	EC50 [4]	Efficacy [3]	Efficacy [5]
O=S(=O)(O)c1cc(O)c(/N=N/c2c(O)c(O)cc3ccccc23)c2ccccc12	26%	2000 nM			
Cc1[nH]n(C(C)(C)C)c(=O)c1/N=N/c1c(O)cc(S(=O)(=O)O)c2ccccc12	< 5%				
Cc1ccc(-n2[nH]c(C(C)(C)C)c(/N=N/c3c(O)cc(S(=O)(=O)O)c4ccccc34)c2=O)cc1C	72%	300 nM			
O=S(=O)(O)c1cc(O)c(/N=N/c2c(O)ccc3cc(O)ccc23)c2ccccc12	16%	2000 nM			
COc1cc(O)c2ccccc2c1/N=N/c1c(O)cc(S(=O)(=O)O)c2ccccc12	19%	3000 nM			
Oc1ccc2ccccc2c1/N=N/c1c(O)ccc2ccccc12	< 5%				
Cc1ccc(-n2[nH]cc(/N=N/c3c(O)cc(S(=O)(=O)O)c4ccccc34)c2=O)cc1C	95%	100 nM			
O=C(O)c1cccc2c(/N=N/c3c(O)cc(S(=O)(=O)O)c4ccccc34)c(O)ccc12	< 5%				
O=[N+]([O-])c1cc(O)c(/N=N/c2c(O)ccc3ccccc23)c2ccccc12	< 5%				
O=S(=O)(O)c1cc(O)c(/N=C/c2c(O)ccc3ccccc23)c2ccccc12	< 5%				
Cc1ccc(-n2[nH]c(C)c(/N=N/c3c(O)cc(C(=O)O)c4ccccc34)c2=O)cc1	47%	2000 nM			
O=S(=O)(O)c1cc(O)c(/N=N/c2ccc(O)c3ccc(O)cc23)c2ccccc12	< 5%				
Cc1ccc(O)c(/N=N/c2c(O)cc(S(=O)(=O)O)c3ccccc23)c1	28%	3000 nM			
O=S(=O)(O)c1cc(O)c(/N=N/c2ccc3ccccc3c2O)c2ccccc12	87%	70 nM			
CCOc1nn(-c2ccc(C)c(C)c2)c(O)c1/N=N/c1c(O)cc(S(=O)(=O)O)c2ccccc12	80%	600 nM			
Cc1[nH]n(-c2cc(Cl)c(S(=O)(=O)O)cc2Cl)c(=O)c1/N=N/c1c(O)cc(S(=O)(=O)O)c2ccccc12	< 5%				
O=C(Nc1c(O)cc(S(=O)(=O)O)c2ccccc12)c1c(O)ccc2ccccc12	< 5%				
Cc1ccc(-n2[nH]c(C)c(/N=N/c3c(O)cc(C(=O)O)c4ccccc34)c2=O)cc1C	24%	1000 nM			
Cc1n[nH]c(O)c1/N=N/c1c(O)cc(S(=O)(=O)O)c2ccccc12	< 5%				
Cc1[nH]n(-c2cc(S(=O)(=O)O)ccc2Cl)c(=O)c1/N=N/c1c(O)cc(S(=O)(=O)O)c2ccccc12	< 5%				
CC(C)(C)OC(=O)c1[nH]n(-c2ccc(C(C)(C)C)cc2)c(=O)c1/N=N/c1c(O)cc(S(=O)(=O)O)c2ccccc12	32%	200 nM			
O=S(=O)(O)c1cc(O)c(/N=N/c2c(O)c3ccccc3c3ccccc23)c2ccccc12	61%	200 nM			
O=C(O)c1cc2ccccc2c(/N=N/c2c(O)cc(S(=O)(=O)O)c3ccccc23)c1O	48%	10000 nM			
O=S(=O)(O)c1cc(O)c(NCc2c(O)ccc3ccccc23)c2ccccc12	< 5%				
O=S(=O)(O)c1cc(O)c(/N=N/c2c(O)ccc3ccc(O)cc23)c2ccccc12	31%	2000 nM			
Cc1[nH]n(C)c(=O)c1/N=N/c1c(O)cc(S(=O)(=O)O)c2ccccc12	< 5%				
O=S(=O)(O)c1cc(O)c(/N=N/c2c(O)cc(O)c3ccccc23)c2ccccc12	16%	5000 nM			
Cc1[nH]n(CCO)c(=O)c1/N=N/c1c(O)cc(S(=O)(=O)O)c2ccccc12	< 5%				
O=S(=O)(O)c1ccc(/N=N/c2c(O)ccc3ccccc23)c2ccccc12	< 5%				
COc1ccc2ccc(O)c(/N=N/c3c(O)cc(S(=O)(=O)O)c4ccccc34)c2c1	85%	300 nM			
